Test results published in ChEMBL document CHEMBL1134337, “Behavioral approach to nondyskinetic dopamine antagonists: identification of seroquel” (J Med Chem, 2001).

What was measured:
[1] = target: D(2) dopamine receptor (Rattus norvegicus) (UniProt P61169); assay: Inhibitory activity for the displacement of spiropiperidone (1000 nM) from dopamine D2 receptor of rat
Method in brief: (§1)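 D2 receptor binding was read as % displacement of spiropiperidone, with test compound at 1000 nM unless stated otherwise. IC50 values used at least five concentrations per compound in triplicate. Each value is the mean of two replicate experiments differing by 5% or less.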

[2] = test system: Mus musculus; assay: Antagonism of apomorphine induced climbing was determined in female swiss -Webster mice after (ip) administration of 80 mg/kg; format: functional
Method in brief: (§2)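 Female Swiss-Webster mice (about 20 g) were fasted about 24 h, then given test compound or vehicle ip or po (N = 20 per group). Vehicle was 0.5% w/w hydroxypropylmethylcellulose with 0.1% w/w Tween 80 in water. After 30 min, mice received apomorphine HCl 1.25 mg/kg sc. At 13 min, each mouse was watched for 1 min; score was mean of highest and lowest rung of 27. Groups were compared with vehicle by Student's t-test.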

[3] = test system: Mus musculus; assay: Antagonism of apomorphine induced swimming was determined in female swiss -Webster mice after (ip) administration of 80 mg/kg; format: functional
[4] = Number of animals showing dyskinesias was determined in haloperidol sensitized 13 cebus monkeys after (po) administration of 10 mg/kg; format: functional
Method in brief: (§3)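 Adult male and female Cebus monkeys sensitized with haloperidol 1 mg/kg po weekly until dyskinetic reactions appeared. Drug given orally (2 mL/kg) in 0.5% w/w hydroxypropylmethylcellulose with 0.1% w/w Tween 80, at least 2 weeks between treatments. Two observers watched continuously for 6–7 h, logging reaction type and severity every 30 min. Score is the number of monkeys with dyskinesias over the number tested.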

[5] = Number of animals showing dyskinesias was determined in haloperidol sensitized 13 cebus monkeys after (po) administration of 20 mg/kg; format: functional; method in brief: as §3
[6] = Number of animals showing dyskinesias was determined in haloperidol sensitized 4 cebus monkeys after (po) administration of 40 mg/kg; format: functional
Method in brief: (§4)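 Adult female and male Cebus monkeys sensitized with oral haloperidol 1 mg/kg once per week until dyskinetic reactions occurred. Test drug given orally (2 mL/kg) in 0.5% w/w hydroxypropylmethylcellulose with 0.1% w/w Tween 80 in distilled water, at least 2 weeks between treatments. Two observers watched continuously for 6-7 h, recording reaction type and severity every 30 min. Score is monkeys with dyskinesias/monkeys tested.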

[7] = test system: Mus musculus; assay: Antagonism of apomorphine induced climbing was determined in female swiss -Wbster mice after (ip) administration of 20 mg/kg; format: functional; method in brief: as §2
[8] = test system: Mus musculus; assay: Antagonism of apomorphine induced climbing was determined in female swiss -Wbster mice after (ip) administration of 40 mg/kg; format: functional; method in brief: as §2
[9] = test system: Mus musculus; assay: Antagonism of apomorphine induced climbing was determined in female swiss -Wbster mice after (ip) administration of 80 mg/kg; format: functional; method in brief: as §2
[10] = test system: Mus musculus; assay: Antagonism of apomorphine induced climbing was determined in female swiss -Wbster mice after (po) administration of 20 mg/kg; format: functional; method in brief: as §2
[11] = test system: Mus musculus; assay: Antagonism of apomorphine induced climbing was determined in female swiss -Wbster mice after (po) administration of 40 mg/kg; format: functional; method in brief: as §2
[12] = test system: Mus musculus; assay: Antagonism of apomorphine induced climbing was determined in female swiss -Wbster mice after (po) administration of 80 mg/kg; format: functional; method in brief: as §2
[13] = test system: Mus musculus; assay: Antagonism of apomorphine induced swimming was determined in female swiss -Wbster mice after (po) administration of 10 mg/kg; format: functional
[14] = test system: Mus musculus; assay: Antagonism of apomorphine induced swimming was determined in female swiss -Wbster mice after (po) administration of 20 mg/kg; format: functional
[15] = test system: Mus musculus; assay: Antagonism of apomorphine induced swimming was determined in female swiss -Wbster mice after (po) administration of 40 mg/kg; format: functional
[16] = test system: Mus musculus; assay: Antagonism of apomorphine induced swimming was determined in female swiss -Wbster mice after (po) administration of 80 mg/kg; format: functional
[17] = target: D(2) dopamine receptor (Rattus norvegicus, UniProt P61169); assay: Inhibition of spiropiperidone binding at dopamine receptor D2 of rat.
Sequence of D(2) dopamine receptor (P61169 whole entry): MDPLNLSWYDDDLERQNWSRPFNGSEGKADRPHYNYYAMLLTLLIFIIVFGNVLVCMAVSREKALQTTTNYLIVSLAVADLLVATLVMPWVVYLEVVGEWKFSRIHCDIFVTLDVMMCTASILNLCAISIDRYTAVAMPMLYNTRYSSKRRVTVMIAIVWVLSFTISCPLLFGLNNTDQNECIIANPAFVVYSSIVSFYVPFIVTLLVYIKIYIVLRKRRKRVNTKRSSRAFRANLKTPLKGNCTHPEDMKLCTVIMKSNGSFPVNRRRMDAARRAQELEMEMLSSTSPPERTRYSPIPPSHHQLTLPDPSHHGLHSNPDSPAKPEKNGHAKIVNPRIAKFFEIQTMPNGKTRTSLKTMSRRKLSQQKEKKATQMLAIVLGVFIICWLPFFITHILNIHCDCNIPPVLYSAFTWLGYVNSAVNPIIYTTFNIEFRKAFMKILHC

[18] = test system: Mus musculus; assay: Antagonism of apomorphine induced climbing was determined in female swiss -Webster mice after (po) administration of 20 mg/kg; format: functional; method in brief: as §2
[19] = test system: Mus musculus; assay: Antagonism of apomorphine induced climbing was determined in female swiss -Webster mice after (po) administration of 5 mg/kg; format: functional; method in brief: as §2
[20] = test system: Mus musculus; assay: Antagonism of apomorphine induced climbing was determined in female swiss -Webster mice after (p.o.) +SKF525A administration of 10 mg/kg; format: functional; conditions: route oral; method in brief: as §2
[21] = test system: Mus musculus; assay: Antagonism of apomorphine induced climbing was determined in female swiss -Webster mice after (p.o.) +SKF525A administration of 20 mg/kg; format: functional; conditions: route oral; method in brief: as §2
[22] = test system: Mus musculus; assay: Antagonism of apomorphine induced climbing was determined in female swiss -Webster mice after (ip) administration of 10 mg/kg; format: functional; method in brief: as §2
[23] = test system: Mus musculus; assay: Antagonism of apomorphine induced climbing was determined in female swiss -Webster mice after (ip) administration of 2.5 mg/kg; format: functional; method in brief: as §2
[24] = test system: Mus musculus; assay: Antagonism of apomorphine induced climbing was determined in female swiss -Webster mice after (ip) administration of 20 mg/kg; format: functional; method in brief: as §2
[25] = test system: Mus musculus; assay: Antagonism of apomorphine induced climbing was determined in female swiss -Webster mice after (ip) administration of 5 mg/kg; format: functional; method in brief: as §2
[26] = test system: Mus musculus; assay: Antagonism of apomorphine induced climbing was determined in female swiss -Webster mice after (p.o.) +SKF525A administration of 5 mg/kg; format: functional; conditions: route oral; method in brief: as §2
[27] = test system: Mus musculus; assay: Antagonism of apomorphine induced climbing was determined in female swiss -Webster mice after (po) administration of 10 mg/kg; format: functional; method in brief: as §2
[28] = Number of animals showing dyskinesias was determined in haloperidol sensitized 3 cebus monkeys after (po) administration of 80 mg/kg; format: functional; conditions: dose 10 mg/kg; in the assay text read “10 mg/kg” for “80 mg/kg”; method in brief: as §4
[29] = test system: Mus musculus; assay: Antagonism of apomorphine induced swimming was determined in female swiss -Wbster mice after (po) administration of 2.5 mg/kg; format: functional
[30] = test system: Mus musculus; assay: Antagonism of apomorphine induced swimming was determined in female swiss -Wbster mice after (po) administration of 5 mg/kg; format: functional
[31] = target: D(2) dopamine receptor (Rattus norvegicus) (UniProt P61169); assay: Binding affinity at dopamine receptor D2 from rat by spiropiperidone displacement.; method in brief: as §1
[32] = test system: Mus musculus; assay: Antagonism of apomorphine induced climbing was determined in female swiss -Webster mice after (ip) administration of 40 mg/kg; format: functional; method in brief: as §2
[33] = test system: Mus musculus; assay: Antagonism of apomorphine induced swimming was determined in female swiss -Webster mice after (ip) administration of 40 mg/kg; format: functional
[34] = Number of animals showing dyskinesias was determined in haloperidol sensitized cebus monkey after (po) administration of 40 mg/kg; format: functional; method in brief: as §4
[35] = test system: Mus musculus; assay: Antagonism of apomorphine induced swimming was determined in female swiss -Webster mice after (ip) administration of 10 mg/kg; format: functional
[36] = test system: Mus musculus; assay: Antagonism of apomorphine induced swimming was determined in female swiss -Webster mice after (ip) administration of 2.5 mg/kg; format: functional
[37] = test system: Mus musculus; assay: Antagonism of apomorphine induced swimming was determined in female swiss -Webster mice after (ip) administration of 20 mg/kg; format: functional
[38] = test system: Mus musculus; assay: Antagonism of apomorphine induced swimming was determined in female swiss -Webster mice after (ip) administration of 5 mg/kg; format: functional
[39] = Number of animals showing dyskinesias was determined in haloperidol sensitized 12 cebus monkeys after (po) administration of 80 mg/kg; format: functional; method in brief: as §4
[40] = Number of animals showing dyskinesias was determined in haloperidol sensitized 2 cebus monkeys after (po) administration of 20 mg/kg; format: functional; method in brief: as §4
[41] = test system: Mus musculus; assay: Antagonism of apomorphine induced climbing was determined in female swiss -Wbster mice after (ip) administration of 10 mg/kg; format: functional; method in brief: as §2

Sequence of D(2) dopamine receptor (Rattus norvegicus) (P61169 whole entry): as above

For `COCC(COC)N1CCN(C2=Nc3ccccc3Sc3ccccc32)CC1`, the inhibition [1] was 4%, the Activity [2] was 19 and the Activity [3] was 0.

Compound `OCCOCCN1CCN(C2=Nc3ccccc3Sc3ccccc32)CC1` [QUETIAPINE] has a No of monkeys [4] of 1, a No of monkeys [5] of 2 and a No of monkeys [6] of 0. It also gave an Activity [7] of 15, an Activity [8] of 2 and an Activity [9] of 0. It also gave an Activity [10] of 18, an Activity [11] of 14 and an Activity [12] of 8. For the same compound, the Activity [13] was 3, the Activity [14] was 3 and the Activity [15] was 11. For the same compound, the Activity [16] was 18.

`CN1CCN(C2=Nc3ccccc3Cc3ccccc32)CC1` [PERLAPINE] showed an IC50 [17] of 2.7 µM, an Activity [18] of 2 and an Activity [19] of 20. The Activity [20] was 20, the Activity [21] was 16 and the Activity [22] was 7. For the same compound, the Activity [23] was 9, the Activity [24] was 0 and the Activity [25] was 9. It also gave an Activity [26] of 24 and an Activity [27] of 9.

`CN1CCN(C2=Nc3ccc(O)cc3Sc3ccccc32)CC1` showed a No of monkeys [28] of 3, an IC50 [17] of 0.049 µM and an Activity [22] of 1. For the same compound, the Activity [23] was 18, the Activity [24] was 1 and the Activity [25] was 13. The Activity [13] was 34, the Activity [29] was 3 and the Activity [14] was 32. For the same compound, the Activity [30] was 10.

Compound `COC[C@H](CN1CCN(C2=Nc3ccccc3Sc3ccccc32)CC1)OC` has a % displacement of spiropiperidone [31] of 10%, an Activity [32] of 19 and an Activity [2] of 1. The Activity [33] was 3 and the Activity [3] was 13.

For `c1ccc2c(c1)N=C(N1CCN(CC3COCCO3)CC1)c1ccccc1S2` (stereo not drawn), the No of monkeys [34] was 2, the % displacement of spiropiperidone [31] was 50% and the Activity [22] was 1. It also gave an Activity [23] of 14, an Activity [24] of 0 and an Activity [32] of 2. For the same compound, the Activity [25] was 6, the Activity [35] was 20 and the Activity [36] was 8. For the same compound, the Activity [37] was 20, the Activity [33] was 30 and the Activity [38] was 13.

In the case of `OCCOCCN1CCN(C2=Nc3cc(Cl)ccc3Sc3ccccc32)CC1`, the No of monkeys [39] is reported as 0, the No of monkeys [40] is reported as 0 and the No of monkeys [6] is reported as 0. It also gave a % displacement of spiropiperidone [31] of 58%, an Activity [41] of 20 and an Activity [7] of 12. It also gave an Activity [8] of 8, an Activity [9] of 0 and an Activity [10] of 25. The Activity [11] was 24, the Activity [12] was 16 and the Activity [14] was 1. For the same compound, the Activity [15] was 1 and the Activity [16] was 1.

In the case of `CN1CCN(C2=Nc3cc(Cl)ccc3Sc3ccccc32)CC1` [ISOCLOTHIAPINE], the % displacement of spiropiperidone [31] is reported as 46% and the Activity [2] is reported as 18.

`O=S1(=O)c2ccccc2N=C(N2CCN(CCOCCO)CC2)c2ccccc21` gave an Activity [2] of 23 and an Activity [3] of 0.

`CN1CCN(C2=Nc3cc(Cl)ccc3Oc3ccccc32)CC1` [ISOLOXAPINE] gave a % displacement of spiropiperidone [31] of 48%, an Activity [32] of 20 and an Activity [2] of 14.

`CN1CCN(C2=Nc3cc(Cl)ccc3Cc3ccccc32)CC1` showed a % displacement of spiropiperidone [31] of 40%, an Activity [32] of 24 and an Activity [2] of 25.
